Screening results: PubChem, Broad Institute
INS-1E ATP HTS: preserves ATP levels in cytokine-treated INS-1E cells; INS-1E cytokine-induced death, ATP luminescence, 48 h; normalised: neutral wells 0, positive control 100; protection from cytokine-induced ATP loss, % at 10 µM; 20,000 compounds, 0.1% hits;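 active = mean replicate protection from cytokine-induced ATP loss at least 50% and at least 75% of replicates each reaching 50%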
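Assay system – rat INS-1E insulinoma cell line · Quantity – 8000 cells per well · Buffer or medium – RPMI without phenol red, 5% FBS · Schedule – 48 h co-treatment, 10 min post-lysis read · Technique – luminescent ATP assay (CellTiter-Glo)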
A1 apoptosis 2: compounds inhibiting A1, read as caspase activation; MEF A1-2A-BIM cells, caspase-Glo luminescence, 3 h; percent of clofoctol response, DMSO zero; caspase activation, % (no concentration beside the values); 24,000 tested, under 10 active; AID 2465; in the data active = caspase activation above about 5.9%
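Test system – A1-2A-BIM-expressing MEF cells · Input – 2500 cells/well · Medium – RPMI-1640 growth medium with 10% FBS · Compound dosing – 50 nL pinned compound · Timing – 3 h compound exposure at 37 °C · Technique – Caspase-Glo luminescence (DEVD substrate) · Evaluation – Caspase-3/7 activity from luminescence increase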
T cruzi HTS: blocks T. cruzi growth inside host cells; intracellular Trypanosoma cruzi in host cells, plate reader; activity score (inhibition), % at 5.01 µM; 22,000 compounds, 4.9% hits; AID 651903; in the data active = activity score above about 55%;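 note: parasites and compound incubated about four days before reading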
Of the large screens only hits and unclear results are named; the others gave an inactive call. The entries come from a sample that favours hits as a whole.

C=CCOc1ccccc1/C=N/NC(=O)c1cccc(C(=O)NO)c1	none (no result: A1 apoptosis 2)
COC(=O)CCCCCCC(=O)N/N=C/c1cccc(NC(=O)OC(C)(C)C)c1	none
C[C@H]1CN([C@@H](C)CO)C(=O)Cc2cc(NC(=O)Nc3ccc(C(F)(F)F)cc3)ccc2O[C@@H]1CN(C)CC1CCCCC1	T cruzi HTS 63
C[C@H](CO)N1C[C@H](C)[C@H](CN(C)C(=O)Nc2ccc(F)cc2)Oc2ncc(C#Cc3ccc(F)cc3)cc2C1=O	none (no result: INS-1E ATP HTS, A1 apoptosis 2)
C[C@H]1CN([C@@H](C)CO)C(=O)c2cc(NS(=O)(=O)c3ccccc3)ccc2O[C@H]1CN(C)Cc1ccc(C(F)(F)F)cc1	T cruzi HTS 62 (no result: INS-1E ATP HTS, A1 apoptosis 2)
C[C@@H]1CN([C@@H](C)CO)C(=O)c2cccc(NC(=O)Nc3ccccc3)c2O[C@H]1CN(C)Cc1ccc(Oc2ccccc2)cc1	T cruzi HTS 76
C[C@@H]1CN([C@@H](C)CO)C(=O)c2cccc(NC(=O)CCCCCC(=O)Nc3ccccc3N)c2O[C@@H]1CN(C)Cc1ccccc1	none (no result: A1 apoptosis 2)
C[C@@H]1CN([C@H](C)CO)C(=O)c2cccc(NC(=O)NC3CCCCC3)c2O[C@H]1CN(C)Cc1ccc(-c2ccccc2)cc1	none (no result: A1 apoptosis 2)
C[C@H]1CN([C@@H](C)CO)C(=O)Cc2cc(NS(=O)(=O)c3ccccc3)ccc2O[C@@H]1CN(C)Cc1ccc(-c2ccccc2)cc1	T cruzi HTS 75 (no result: A1 apoptosis 2)
O=C(NO)c1ccc(C(=O)N/N=C/c2cccc(Oc3ccccc3)c2)cc1	none
C[C@@H]1CN([C@H](C)CO)C(=O)c2cccc(NC(=O)Nc3ccc(C(F)(F)F)cc3)c2O[C@H]1CN(C)C(=O)Nc1cccc2ccccc12	none
O=C(N/N=C/c1cccnc1)c1ccccn1	none (no result: INS-1E ATP HTS, T cruzi HTS)
Cc1ncc(CO)c(/C=N/NC(=O)c2ccccn2)c1O	none
C[C@@H]1CN([C@@H](C)CO)C(=O)c2cccc(NC(=O)CCCCCC(=O)Nc3ccccc3N)c2O[C@H]1CN(C)CC1CCCCC1	T cruzi HTS 73.7 (no result: A1 apoptosis 2)
C[C@@H]1CN([C@@H](C)CO)C(=O)c2cccc(NC(=O)CCCCCC(=O)Nc3ccccc3N)c2O[C@@H]1CN(C)Cc1ccc(Oc2ccccc2)cc1	T cruzi HTS 59 (no result: A1 apoptosis 2)
C[C@@H](O)[C@@H](O)[C@@H](O)C/C=N/NC(=O)c1ccccn1	none (no result: A1 apoptosis 2)
Cc1ccc(S(=O)(=O)Nc2ccc3c(c2)CC(=O)N([C@H](C)CO)C[C@@H](C)[C@H](CN(C)Cc2ccccc2)O3)cc1	T cruzi HTS 67 (no result: A1 apoptosis 2)
C[C@H](CO)N1C[C@H](C)[C@H](CN(C)Cc2ccc(C(=O)Nc3ccccc3N)cc2)Oc2ccc(NC(=O)C3CCCCC3)cc2CC1=O	T cruzi HTS 61 (no result: A1 apoptosis 2)
O=C(N/N=C/c1c(O)ccc2ccccc12)c1ccccc1O	none (no result: INS-1E ATP HTS, T cruzi HTS)
O=C(N/N=C/c1cc2ccccc2n1S(=O)(=O)c1ccccc1)c1ccccn1	none
O=C1O[C@H](c2ccccc2)[C@H](c2ccccc2)N2[C@H]1[C@@H](C(=O)NC[C@H](O)c1ccccc1)[C@]1(C(=O)Nc3ccccc31)[C@H]2c1ccccc1OCCO	none (no result: INS-1E ATP HTS, T cruzi HTS)
C[C@H](CO)N1C[C@H](C)[C@H](CN(C)Cc2ccncc2)Oc2c(NC(=O)c3nc4ccccc4s3)cccc2C1=O	none (no result: A1 apoptosis 2)
CC(=O)N1Cc2ccccc2C[C@@]2(N=C(c3ccc(OCCCO)cc3)O[C@H]2c2ccccc2)C1=O	none (no result: INS-1E ATP HTS, T cruzi HTS)
C[C@H]1CN([C@@H](C)CO)C(=O)c2cccc(NC(=O)Nc3ccc(C(F)(F)F)cc3)c2O[C@@H]1CN(C)S(=O)(=O)c1ccc(F)cc1	none (no result: A1 apoptosis 2)
COc1ccc(NC(=O)Nc2ccc3c(c2)CC(=O)N([C@@H](C)CO)C[C@H](C)[C@H](CN(C)Cc2ccc(Cl)c(Cl)c2)O3)cc1	T cruzi HTS 64 (no result: A1 apoptosis 2)
COC(=O)CCCCCCC(=O)N/N=C/c1ccc2ccccc2n1	none
C[C@@H]1CN([C@H](C)CO)C(=O)c2cc(NC(=O)Cc3cn(C)c4ccccc34)ccc2O[C@@H]1CN(C)Cc1ccccc1	none (no result: A1 apoptosis 2)
C[C@H]1CN([C@@H](C)CO)C(=O)c2cccc(NC(=O)c3nc4ccccc4s3)c2O[C@H]1CN(C)Cc1ccc(C(=O)Nc2ccccc2N)cc1	T cruzi HTS 79.4
C[C@@H]1CN([C@H](C)CO)C(=O)Cc2cc(NC(=O)Nc3ccc(C(F)(F)F)cc3)ccc2O[C@@H]1CN(C)Cc1ccc(-c2ccccc2)cc1	T cruzi HTS 75.6 (no result: A1 apoptosis 2)
C[C@@H]1CCCCO[C@H](CN(C)C(=O)Nc2ccc(C(F)(F)F)cc2)[C@H](C)CN([C@@H](C)CO)C(=O)c2cc(NC(=O)Nc3ccc4c(c3)OCO4)ccc2O1	none (no result: INS-1E ATP HTS, T cruzi HTS)
C[C@H](CO)N1C[C@H](C)[C@@H](CN(C)Cc2ccc(-c3ccccc3)cc2)Oc2ccc(NC(=O)Nc3ccc(C(F)(F)F)cc3)cc2CC1=O	none (no result: INS-1E ATP HTS, T cruzi HTS)
COc1ccc(NC(=O)Nc2cccc3c2O[C@H](CN(C)Cc2ccc(C(=O)Nc4ccccc4N)cc2)[C@H](C)CN([C@H](C)CO)C3=O)cc1	T cruzi HTS 61 (no result: A1 apoptosis 2)
COc1ccc(NC(=O)Nc2cccc3c2O[C@@H](CN(C)S(=O)(=O)c2ccc(OC)cc2)[C@H](C)CN([C@H](C)CO)C3=O)cc1	none
Cc1ccc(S(=O)(=O)Nc2ccc3c(c2)C(=O)N([C@H](C)CO)C[C@H](C)[C@H](CN(C)Cc2ccc(Cl)c(Cl)c2)OCCCC[C@@H](C)O3)cc1	T cruzi HTS 76.9 (no result: A1 apoptosis 2)
C[C@H](CO)N1C[C@H](C)[C@H](CN(C)C(=O)Nc2ccccc2)Oc2c(NC(=O)c3ccncc3)cccc2C1=O	T cruzi HTS 78
C[C@H]1CN([C@@H](C)CO)C(=O)c2cccc(NC(=O)c3nc4ccccc4s3)c2O[C@H]1CN(C)S(=O)(=O)c1ccccc1	T cruzi HTS 77 (no result: A1 apoptosis 2)
C[C@@H]1CN([C@@H](C)CO)C(=O)Cc2cc(NS(=O)(=O)c3ccccc3)ccc2O[C@@H]1CN(C)S(=O)(=O)c1ccc(Cl)cc1	T cruzi HTS 67
COc1cc(Br)c(/C=N/NC(=O)c2ccccn2)cc1OC	none
C[C@@H]1CN([C@@H](C)CO)C(=O)c2cccc(NC(=O)CCCCCC(=O)Nc3ccccc3N)c2O[C@H]1CN(C)Cc1ccc(-c2ccccc2)cc1	none (no result: INS-1E ATP HTS, T cruzi HTS)
C[C@H](CO)N1C[C@H](C)[C@H](CN(C)S(=O)(=O)c2cccs2)Oc2c(NC(=O)c3cnccn3)cccc2C1=O	T cruzi HTS 69 (no result: A1 apoptosis 2)
C=C(C)[C@@H]1CC=C(/C=N/NC(=O)c2cccc(C(=O)NO)c2)CC1	none
C[C@@H]1CN([C@H](C)CO)C(=O)c2cccc(NC(=O)Nc3ccc(C(F)(F)F)cc3)c2O[C@@H]1CN(C)S(=O)(=O)c1ccc(Cl)cc1	T cruzi HTS 63
C[C@@H]1CN([C@@H](C)CO)C(=O)c2cc(NC(=O)Nc3ccc(C(F)(F)F)cc3)ccc2O[C@H]1CN(C)S(=O)(=O)c1cccs1	T cruzi HTS 70.6
